Experimental data reported in article PMC8599380 (European Journal of Drug Metabolism and Pharmacokinetics, 2021).
Where two headings read alike, the source gives them in different places.

Assays:
[1] = test system: patients with hematologic and solid tumor malignancies; conditions: cited from earlier work
[2] = mouse plasma; cited from earlier work
[3] = Population pharmacokinetic model; type: in vivo, human
Method in brief: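 Patients dosed orally three or four times weekly; 28-day cycles of 3 weeks dosing then 7 days off. Plasma sampled pre-dose to 24 h on day 1, 5 and/or 19 (882 concentrations). FOCE-I estimation; lag-time and transit absorption models tested; exponential IIV; additive residual error on log data. Median-normalized power covariate models; forward P<0.05, backward P 0.01; bootstrap evaluation.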

[4] = cited from earlier work
[5] = cited from earlier work; remark: listed apart in the source
[6] = oral flat dose, preliminary phase 1 data

Which clinical response ([1]; 27 patients enrolled) does the source give for `CC(C)[C@H](C(=O)Nc1ccc(C(=O)NO)cc1)c1ccccc1` [REC-2282] here?
The clinical response was “minimal response to progressive disease”.

What about the “most common adverse event” value ([1]; 27 patients enrolled) of the same compound?
The value was “dose-dependent cytopenias”.

What about the observed dose-limiting toxicities [1] of the same compound?
Its observed dose-limiting toxicities is “grade 4 thrombocytopenia, febrile neutropenia and grade 3 neutropenia with infection and grade 4 psychosis”.

And the “coefficient of variation (CV) in apparent oral clearance among dose levels” value [1, 6]?
Its value is 36 to 76%.

And the “coefficient of variation (CV) in peak concentrations among dose levels” value [1, 6]?
Its value is 24–66%.

What about the median progression-free survival ([1]; patients with NF2 and meningiomas) of the same compound?
Its median progression-free survival is 9.1 months.

And the median progression-free survival ([1]; solid tumors)?
The median progression-free survival was 3.6 months.

And the “bound to plasma proteins” value [2]?
Its value is 96%.

And the “variability in dose-normalized AUC” value ([3]; 55 patients, 20 mg to 80 mg)?
The value was 24.1%.

What about the “variability in dose-normalized Cmax” value ([3]; 55 patients, 20 mg to 80 mg) of the same compound?
Its value is 29.6%.

What about the “dose proportionality of pharmacokinetics” value ([3]; flat doses 20 mg to 80 mg) of the same compound?
The value was “dose-proportional”.

And the “dose recovered in urine” value ([4]; rat urine)?
Its value is 5%.

What about the oral bioavailability ([4]; rats, preclinical, ref unpublished data) of the same compound?
Its oral bioavailability is 100%.

What about the oral bioavailability ([5]; mice, preclinical, ref unpublished data) of the same compound?
Its oral bioavailability is 26%.

What about the “dose recovered in urine” value ([5]; mouse urine) of the same compound?
The value was 1.4%.
